Structures are written as SMILES.

Data set [1] relates to Rattus norvegicus. As to the kind of experiment: Antiallergic activity in the rat PCA test following iv administration relative to M&B 22,948, the dose of which was 0.1 mg/kg for 100% inhibition. It counts as functional.
Data set [2] is described as follows: The function log (MrI) where M, is the molecular weight of the test compound and I is its activity relative to the reference compound 1, expresses the biological activity in molar terms. Type of data set: functional. Summed up: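 Relative activity I from iv rat PCA 100%-inhibition comparison with M&B 22,948, converted to molar terms as log(Mr·I) using the compound's molecular weight.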

Data set [3] is described as follows: Association constant at 25 degree C in aqueous media. Type of data set: ADME. Summed up: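 Spectroscopic method in aqueous buffer at 25 °C. Values are thermodynamic pKa's corrected for the ionic strength of the buffer solutions.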
Data set [4] is filed under the species Rattus norvegicus. The data set is described as follows: Biological activity. Type of data set: functional.
For data set [5], the system named is Rattus norvegicus. The data set is described as follows: Inhibitory dose in the rat PCA test following oral administration. It counts as functional. The conditions noted are these: read-out: ID50 (the source's name).
Data set [6] relates to Rattus norvegicus. As to the kind of experiment: Inhibitory dose in the rat PCA test following iv administration. Type of data set: functional. The conditions noted are these: read-out: ID50 (the source's name).

Turning to `CCOC(=O)c1cc(C)cc(NC(=O)c2nn[nH]n2)c1O`, the Relative activity in data set [1] amounted to 10. Besides, the Log MrI in data set [2] worked out at 3.46.

For `Cc1cc(NC(=O)c2nn[nH]n2)c(O)c(C(=O)O)c1`, in data set [1], the Relative activity worked out at 0.2. The same molecule had a Log MrI in data set [2] of 1.72.

`O=C(Nc1nn[nH]n1)c1cc([N+](=O)[O-])ccc1O`: the Relative activity in data set [1] is 0.5. Further, in data set [2], the Log MrI was 2.1.

In the case of `CC(=O)c1cc(F)cc(C(=O)Nc2nnn[nH]2)c1O`, the pKa in data set [3] (aqueous media, read-out: pKa) turned out to be 4.2; in data set [3] (buffer) it was 7.1. This molecule had a Relative activity in data set [1] of 0.5. In data set [4], the “Log [MrI]” value is 2.123.

Regarding `O=C(Nc1nn[nH]n1)c1cc(O)ccc1O`, the Relative activity in data set [1] amounted to 0.1. This molecule also came in with a Log MrI in data set [2] of 1.34.

As for `CC(=O)c1cc(F)cc(NC(=O)c2nnn[nH]2)c1O` [EFLUMAST], the Relative activity in data set [1] amounted to 20. Moreover, the ED50 in data set [5] came to 0.16 mg/kg; in data set [6], 4 µg/kg. In data set [4], the “Log [MrI]” value turned out to be 3.724.

`CC(=O)Nc1cc(NC(=O)c2nn[nH]n2)c(O)c(C(C)=O)c1`: in data set [1], the Relative activity was found to be 0.5. Besides, in data set [2], the Log MrI amounted to 2.19.

Turning to `COC(=O)c1cc(C)cc(NC(=O)c2nn[nH]n2)c1O`, the Relative activity in data set [1] is reported as 2. The Log MrI in data set [2] worked out at 2.74.

Regarding `COc1cccc(C(=O)Nc2nn[nH]n2)c1O`, the Relative activity in data set [1] is 1. In data set [4], the “Log [MrI]” value was 2.371.

Values taken from ChEMBL document CHEMBL1123158, “Synthesis and quantitative structure-activity relationships of antiallergic 2-hydroxy-N-1H-tetrazol-5-ylbenzamides and N-(2-hydroxyphenyl)-1H-tetrazole-5-carboxamides” (J Med Chem, 1986).
